Test results reported in ChEMBL document CHEMBL3414433, “Discovery and profiling of a selective and efficacious Syk inhibitor” (J Med Chem, 2015).
Calls of active or inactive are those of the source. The calls are words filed in the database; no cut-off is given here.

How the values were obtained:
Rattus norvegicus = assay: Antiarthritic activity in Lewis rat collagen-induced arthritis model assessed as reduction of inflammatory cell infiltration in hind paw at 3 to 30 mg/kg, po qd administered on day 15 post immunization measured after day 28 by Giemsa/safranin O staining-based assay; assay type: functional, organism-based
In short: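 Female Lewis rats (140−160 g), arthritis induced by porcine collagen immunization (day 0) and boost (day 7); rats with swollen joints randomized, dosed orally once daily from day 15 to day 28. Hind paws taken on day 28, fixed in 10% buffered formalin for 48 h, decalcified over 16 days, paraffin-embedded; 3 μm sections stained with Giemsa and safranin O and scored.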

[1] = Drug uptake in Lewis rat blood at 22 mg/kg, po measured after 2 hrs; assay type: ADME, organism-based; set-up: dose 22 mg/kg, route oral; settings: read-out: Drug uptake
In short: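 Single oral dose of 22 mg/kg to Lewis rats; blood sampled at 2, 4 and 24 h after dosing for compound level and ex vivo FcγR-induced phospho-SLP76 in peripheral blood monocytes.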

[2] = molecular target: T1, Tyrosine-protein kinase receptor UFO (Homo sapiens, UniProt P30530); assay: Competitive binding affinity to human AXL
T1 sequence (P30530 whole entry): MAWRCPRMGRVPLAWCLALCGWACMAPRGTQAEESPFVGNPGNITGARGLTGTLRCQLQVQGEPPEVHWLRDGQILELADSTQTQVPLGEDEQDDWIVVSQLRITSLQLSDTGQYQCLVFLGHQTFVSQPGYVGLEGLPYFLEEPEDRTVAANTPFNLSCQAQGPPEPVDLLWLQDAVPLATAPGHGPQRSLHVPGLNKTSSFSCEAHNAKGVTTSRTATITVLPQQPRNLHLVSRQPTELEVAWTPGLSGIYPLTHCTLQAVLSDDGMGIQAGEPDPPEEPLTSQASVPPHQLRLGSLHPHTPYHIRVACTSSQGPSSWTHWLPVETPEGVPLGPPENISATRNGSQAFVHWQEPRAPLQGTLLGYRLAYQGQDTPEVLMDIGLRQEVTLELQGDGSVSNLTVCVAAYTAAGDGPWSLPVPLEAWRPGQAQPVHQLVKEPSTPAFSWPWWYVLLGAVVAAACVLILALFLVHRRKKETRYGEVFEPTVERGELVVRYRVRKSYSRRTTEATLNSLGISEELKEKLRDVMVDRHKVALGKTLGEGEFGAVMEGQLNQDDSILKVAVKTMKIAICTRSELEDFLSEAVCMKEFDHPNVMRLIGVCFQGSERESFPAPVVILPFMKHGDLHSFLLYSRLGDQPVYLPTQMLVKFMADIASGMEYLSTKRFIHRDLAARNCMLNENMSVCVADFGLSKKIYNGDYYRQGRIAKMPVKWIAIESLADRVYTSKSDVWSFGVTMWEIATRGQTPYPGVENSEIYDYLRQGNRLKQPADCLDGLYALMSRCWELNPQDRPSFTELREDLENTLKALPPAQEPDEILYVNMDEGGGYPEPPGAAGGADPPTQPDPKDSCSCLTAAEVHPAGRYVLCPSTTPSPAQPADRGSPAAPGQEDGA

[3] = Clearance in Beagle dog at 0.1 mg/kg, iv and 0.3 mg/kg, po; assay type: ADME, organism-based, Canis lupus familiaris; settings: in vivo
In short: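 One-in-one dosing in Beagle dogs: i.v. 0.1 mg/kg in NMP/PEG200 (3:7); p.o. 0.3 mg/kg in MC/water (0.5:99.5). Exposure values dose normalized.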

[4] = molecular target: Tyrosine-protein kinase SYK (Homo sapiens, UniProt P43405); assay: Competitive binding affinity to human SYK
In short: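 Kd was then determined for the kinases affected at that concentration.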

[5] = molecular target: Serine/threonine-protein kinase PAK 6 (Homo sapiens, UniProt Q9NQU5); assay: Competitive binding affinity to human PAK6
[6] = molecular target: STE20-like serine/threonine-protein kinase (Homo sapiens, UniProt Q9H2G2); assay: Competitive binding affinity to human SLK
Sequence of STE20-like serine/threonine-protein kinase (Q9H2G2 whole entry): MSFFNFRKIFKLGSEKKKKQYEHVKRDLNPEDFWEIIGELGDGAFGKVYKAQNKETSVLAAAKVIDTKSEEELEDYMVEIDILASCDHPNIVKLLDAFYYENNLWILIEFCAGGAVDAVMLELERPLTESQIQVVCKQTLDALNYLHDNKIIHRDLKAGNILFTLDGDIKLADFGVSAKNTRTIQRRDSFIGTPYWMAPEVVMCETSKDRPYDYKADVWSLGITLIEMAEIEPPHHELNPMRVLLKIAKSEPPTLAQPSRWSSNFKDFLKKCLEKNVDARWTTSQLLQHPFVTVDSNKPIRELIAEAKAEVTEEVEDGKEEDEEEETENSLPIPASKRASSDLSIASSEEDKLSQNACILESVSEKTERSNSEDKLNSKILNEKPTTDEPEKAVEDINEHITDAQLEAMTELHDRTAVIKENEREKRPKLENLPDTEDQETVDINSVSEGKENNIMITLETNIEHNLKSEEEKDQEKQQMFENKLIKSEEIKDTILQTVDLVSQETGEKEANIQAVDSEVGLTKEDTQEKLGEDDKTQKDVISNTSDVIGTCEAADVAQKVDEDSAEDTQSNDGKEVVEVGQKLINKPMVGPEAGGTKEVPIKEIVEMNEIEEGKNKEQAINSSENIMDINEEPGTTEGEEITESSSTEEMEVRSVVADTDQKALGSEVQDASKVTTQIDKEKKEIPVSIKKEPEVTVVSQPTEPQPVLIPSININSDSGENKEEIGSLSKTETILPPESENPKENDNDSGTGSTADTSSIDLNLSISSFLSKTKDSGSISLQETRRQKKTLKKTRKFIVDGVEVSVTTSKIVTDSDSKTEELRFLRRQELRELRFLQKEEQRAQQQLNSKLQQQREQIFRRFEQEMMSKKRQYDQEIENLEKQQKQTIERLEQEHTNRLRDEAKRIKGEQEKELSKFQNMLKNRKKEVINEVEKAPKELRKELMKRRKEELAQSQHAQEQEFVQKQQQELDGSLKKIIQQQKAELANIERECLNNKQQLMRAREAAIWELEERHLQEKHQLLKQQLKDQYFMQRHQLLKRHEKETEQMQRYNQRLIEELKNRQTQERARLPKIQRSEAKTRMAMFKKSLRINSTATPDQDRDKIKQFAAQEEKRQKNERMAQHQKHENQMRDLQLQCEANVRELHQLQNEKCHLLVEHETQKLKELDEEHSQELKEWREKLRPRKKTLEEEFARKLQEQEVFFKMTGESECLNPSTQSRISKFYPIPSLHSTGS

Sequence of Serine/threonine-protein kinase PAK 6 (Q9NQU5 whole entry): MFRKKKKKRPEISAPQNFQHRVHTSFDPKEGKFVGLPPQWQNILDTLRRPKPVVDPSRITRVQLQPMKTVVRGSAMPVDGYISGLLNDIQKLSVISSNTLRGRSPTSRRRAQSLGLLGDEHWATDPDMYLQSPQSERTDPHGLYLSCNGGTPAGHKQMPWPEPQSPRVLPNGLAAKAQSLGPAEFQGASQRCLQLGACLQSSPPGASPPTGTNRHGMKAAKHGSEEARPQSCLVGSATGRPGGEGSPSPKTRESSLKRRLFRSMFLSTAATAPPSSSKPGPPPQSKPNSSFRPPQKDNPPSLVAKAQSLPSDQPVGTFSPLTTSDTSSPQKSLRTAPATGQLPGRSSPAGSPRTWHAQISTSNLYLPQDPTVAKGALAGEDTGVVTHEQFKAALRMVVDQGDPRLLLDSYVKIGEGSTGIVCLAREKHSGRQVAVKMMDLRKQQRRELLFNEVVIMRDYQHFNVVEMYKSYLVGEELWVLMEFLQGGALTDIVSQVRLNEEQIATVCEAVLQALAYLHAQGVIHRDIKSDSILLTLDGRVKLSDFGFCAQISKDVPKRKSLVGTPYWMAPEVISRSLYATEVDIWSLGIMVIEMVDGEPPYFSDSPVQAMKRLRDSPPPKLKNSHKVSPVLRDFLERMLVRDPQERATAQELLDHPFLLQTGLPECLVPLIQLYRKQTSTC

Structure (SMILES): NC(=O)c1nnc(N[C@@H]2CCCC[C@@H]2N)nc1Nc1cccc2cc[nH]c12
- Activity (Rattus norvegicus): Active
- concentration at 2 h [1]: 900 nM
- Kd [2]: 71 nM
- clearance [3]: 11 mL/min/kg
- Kd [4]: 0.64 nM
- Kd [5]: 110 nM
- Kd [6]: 380 nM
